Assay results from ChEMBL document CHEMBL4229390, “Structure-guided evolution of a 2-phenyl-4-carboxyquinoline chemotype into PPARα selective agonists: New leads for oculovascular conditions” (Bioorg Med Chem Lett, 2018).
pEC50: −log10 of the molar value. The source made the active and inactive calls. The calls are words filed in the database; no cut-off is given here.

Key:
[1] = biological target: T1, Peroxisome proliferator-activated receptor alpha (Homo sapiens) (UniProt Q07869); assay: Agonist activity at human PPARalpha at 5 uM after 22 to 24 hrs by luciferase reporter gene assay
T1 sequence (whole entry): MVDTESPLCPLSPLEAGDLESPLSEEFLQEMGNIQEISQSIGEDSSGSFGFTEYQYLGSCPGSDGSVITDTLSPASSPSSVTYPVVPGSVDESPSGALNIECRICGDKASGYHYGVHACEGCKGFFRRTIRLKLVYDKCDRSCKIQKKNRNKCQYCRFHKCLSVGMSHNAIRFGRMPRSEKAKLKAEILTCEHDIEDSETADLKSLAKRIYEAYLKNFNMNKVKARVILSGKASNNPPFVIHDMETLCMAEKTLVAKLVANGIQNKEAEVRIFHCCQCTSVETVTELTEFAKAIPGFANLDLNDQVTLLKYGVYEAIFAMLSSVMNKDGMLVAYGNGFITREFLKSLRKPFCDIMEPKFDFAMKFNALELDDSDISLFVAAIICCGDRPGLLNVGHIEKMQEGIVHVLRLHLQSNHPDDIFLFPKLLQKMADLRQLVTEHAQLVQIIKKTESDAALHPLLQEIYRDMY
Outline: (§1)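 hPPARα luciferase reporter cells; read-out via oxyluciferin production. […] Fold-induction over DMSO control ± S.E. (n = 3), single experiment.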

[2] = biological target: T1, Peroxisome proliferator-activated receptor alpha (Homo sapiens); assay: Agonist activity at human PPARalpha at 10 uM after 22 to 24 hrs by luciferase reporter gene assay; outline: as §1
[3] = biological target: T2, Peroxisome proliferator-activated receptor delta (Homo sapiens, UniProt Q03181); assay: Agonist activity at human PPARdelta after 22 to 24 hrs by luciferase reporter gene assay
T2 sequence (Q03181 whole entry): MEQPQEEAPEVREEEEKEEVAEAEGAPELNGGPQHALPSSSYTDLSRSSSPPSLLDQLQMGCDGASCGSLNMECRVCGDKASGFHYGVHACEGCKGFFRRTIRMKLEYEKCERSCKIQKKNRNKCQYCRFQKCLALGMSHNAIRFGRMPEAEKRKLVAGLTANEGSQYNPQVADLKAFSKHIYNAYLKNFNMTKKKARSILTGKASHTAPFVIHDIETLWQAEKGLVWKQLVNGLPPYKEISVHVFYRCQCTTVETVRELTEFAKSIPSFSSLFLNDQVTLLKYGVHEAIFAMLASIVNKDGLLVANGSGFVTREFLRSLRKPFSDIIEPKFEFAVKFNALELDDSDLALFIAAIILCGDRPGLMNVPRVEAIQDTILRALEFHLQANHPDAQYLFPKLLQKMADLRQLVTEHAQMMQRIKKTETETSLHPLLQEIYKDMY

[4] = biological target: T3, Peroxisome proliferator-activated receptor gamma (Homo sapiens, UniProt P37231); assay: Agonist activity at human PPARgamma after 22 to 24 hrs by luciferase reporter gene assay
T3 sequence (P37231 whole entry): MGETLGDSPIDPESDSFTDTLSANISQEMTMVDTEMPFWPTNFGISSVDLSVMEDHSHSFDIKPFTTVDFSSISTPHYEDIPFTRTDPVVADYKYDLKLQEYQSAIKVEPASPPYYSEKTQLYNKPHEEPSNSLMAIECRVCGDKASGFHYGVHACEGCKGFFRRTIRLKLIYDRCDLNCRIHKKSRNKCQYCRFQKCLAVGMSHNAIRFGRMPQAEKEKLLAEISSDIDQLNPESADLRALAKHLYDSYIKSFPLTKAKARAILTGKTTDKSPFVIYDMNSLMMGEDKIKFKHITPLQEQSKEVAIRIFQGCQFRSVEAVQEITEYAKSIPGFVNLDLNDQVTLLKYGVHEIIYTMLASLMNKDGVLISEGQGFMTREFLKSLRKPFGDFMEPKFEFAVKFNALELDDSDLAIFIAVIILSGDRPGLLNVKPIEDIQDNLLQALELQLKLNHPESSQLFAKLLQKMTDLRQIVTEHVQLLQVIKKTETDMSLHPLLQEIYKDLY
Outline: (§2)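 Human PPAR luciferase reporter cell lines; luciferase read-out through oxyluciferin production. 10-point dose-response in triplicate, single experiment, giving EC50.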

[5] = biological target: T4, Peroxisome proliferator-activated receptor alpha (Homo sapiens, UniProt Q07869); assay: Agonist activity at human PPARalpha after 22 to 24 hrs by luciferase reporter gene assay; outline: as §2
T4 sequence (Q07869 whole entry): T1 sequence (whole entry)

[6] = biological target: T1, Peroxisome proliferator-activated receptor alpha (Homo sapiens); assay: Agonist activity at human PPARalpha after 22 to 24 hrs by luciferase reporter gene assay relative to GW590735; outline: as §2
[7] = biological target: T5, Peroxisome proliferator-activated receptor alpha (Mus musculus) (UniProt P23204); assay: Agonist activity at PPARalpha in C57BL/6N mouse assessed as upregulation of PPARalpha protein expression after 24 hrs by Western blot method
T5 sequence (whole entry): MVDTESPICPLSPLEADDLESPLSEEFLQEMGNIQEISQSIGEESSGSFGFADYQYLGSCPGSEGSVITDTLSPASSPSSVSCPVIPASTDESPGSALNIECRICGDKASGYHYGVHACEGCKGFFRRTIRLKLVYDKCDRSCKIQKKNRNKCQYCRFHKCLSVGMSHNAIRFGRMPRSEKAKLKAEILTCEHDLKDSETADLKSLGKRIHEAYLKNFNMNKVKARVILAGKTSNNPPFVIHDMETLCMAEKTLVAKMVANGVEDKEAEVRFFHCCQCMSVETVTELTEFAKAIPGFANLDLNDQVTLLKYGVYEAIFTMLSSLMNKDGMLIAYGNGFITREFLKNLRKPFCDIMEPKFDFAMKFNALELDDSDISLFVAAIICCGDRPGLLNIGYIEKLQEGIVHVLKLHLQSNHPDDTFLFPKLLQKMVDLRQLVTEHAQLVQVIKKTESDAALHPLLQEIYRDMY
Outline: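 Mouse 661W cells exposed for 24 h. PPARα protein detected by Western blot and quantified by densitometry. Experiments performed three times in triplicate; mean ± S.D.; Student's t-test.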

[8] = biological target: T5, Peroxisome proliferator-activated receptor alpha (Mus musculus); assay: Agonist activity at PPARalpha in C57BL/6N mouse assessed as upregulation of Acadm gene expression at 10 to 100 uM after 24 hrs by RT-PCR method
Outline: (§3)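 Mouse 661W cells treated for 24 h; target mRNA quantified by RT-PCR (n = 6). Reported as mean ± S.D.; group differences tested with Student's t-test.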

[9] = biological target: T5, Peroxisome proliferator-activated receptor alpha (Mus musculus); assay: Agonist activity at PPARalpha in C57BL/6N mouse assessed as upregulation of Cpt1a gene expression at 10 to 100 uM after 24 hrs by RT-PCR method; outline: as §3
[10] = biological target: T5, Peroxisome proliferator-activated receptor alpha (Mus musculus); assay: Agonist activity at PPARalpha in C57BL/6N mouse assessed as upregulation of Fabp3 gene expression at 10 to 100 uM after 24 hrs by RT-PCR method; outline: as §3
[11] = biological target: T5, Peroxisome proliferator-activated receptor alpha (Mus musculus); assay: Agonist activity at PPARalpha in C57BL/6N mouse assessed as upregulation of Slc25a20 gene expression at 10 to 100 uM after 24 hrs by RT-PCR method; outline: as §3
[12] = organism: Homo sapiens; assay: Antimigratory activity in HRCEC after 10 to 24 hrs by wound healing assay; assay type: functional
Outline: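 Wound healing (scratch) assay in human retinal capillary endothelial cells, closure assessed at 10 h and 24 h incubation. Performed three times in triplicate; mean ± S.D.; Student's t-test.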

[13] = biological target: T4, Peroxisome proliferator-activated receptor alpha; assay: Agonist activity at PPARalpha (unknown origin) expressed in reporter combo cells after 36 hrs by dual luciferase reporter gene assay; assay type: cell-based
Outline: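 Human PPARα luciferase reporter cell line. Luciferase activity was read indirectly as oxyluciferin production. EC50 came from a 10-point dose-response, dosed in triplicate in a single experiment. In the initial screen, agonism was expressed as fold-induction over the DMSO control (n = 3) at 5 and 50 μM.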

| SMILES | Activity [1] | Activity [2] | pEC50 [3] | pEC50 [4] | also measured |
| --- | --- | --- | --- | --- | --- |
| O=C(O)c1cccc(NCc2ccc(OCc3ccc([N+](=O)[O-])cc3)cc2)c1 | Active |  |  |  |  |
| COc1ccc(COc2ccc(CNc3cccc(OC(C)(C)C(=O)O)c3)c(OCc3ccc(OC)cc3)c2)cc1 |  |  | 5.05 | 5.25 | pEC50 [5]: 5.68; fold change (FC) [6]: 1.4 |
| O=C(O)c1cccc(NCc2ccc(OCc3cc(F)cc(F)c3)cc2)c1 | Active | Active |  |  |  |
| O=C(O)c1cccc(NCc2ccc(OCc3ccccc3)cc2)c1 | Active | Active |  |  |  |
| O=C(O)c1cccc(NCc2ccc(OCc3ccc(Cl)cc3Cl)cc2)c1 | Active |  |  |  |  |
| COc1ccc(COc2ccc(CNc3cccc(C(=O)O)c3)c(OCc3ccc(OC)cc3)c2)cc1 |  |  | < 4.00 | < 4.00 | pEC50 [5]: 5.29; fold change (FC) [6]: 1.1 |
| Cc1c(Cl)ccc2c(C(=O)O)cc(-c3ccccc3)nc12 |  |  |  |  | pEC50 [13]: 4.30 to 4.60 |

Further lines, with some results ahead:

| Activity [1] | Activity [2] | pEC50 [3] | pEC50 [4] | SMILES | also measured |
| --- | --- | --- | --- | --- | --- |
| Active | Active |  |  | O=C(O)c1cccc(NCc2ccc(OCc3ccc(Cl)cc3)cc2)c1 |  |
| inactive | Active | 4.41 | 4.74 | COc1ccc(COc2ccc(CNc3cccc(OC(C)(C)C(=O)O)c3)cc2)cc1 |  |
| inactive | Active |  |  | CC(C)(Oc1cccc(NCc2ccc(OCc3ccc(Cl)cc3)cc2)c1)C(=O)O |  |
|  |  | < 4.00 | < 4.00 | COc1ccc(COc2ccc(CNc3cccc(C(=O)O)c3)cc2)cc1 | Activity [7]: Dose-dependent effect; Activity [8]: Active; Activity [9]: Active; Activity [10]: Active; Activity [11]: Active; Activity [12]: Dose-dependent effect |
| inactive | Active |  |  | CC(C)(Oc1cccc(NCc2ccc(OCc3ccccc3)cc2)c1)C(=O)O |  |
| inactive | Active |  |  | CC(C)(Oc1cccc(NCc2ccc(OCc3cc(F)cc(F)c3)cc2)c1)C(=O)O |  |
